Measurements as given in ChEMBL document CHEMBL3244282, “Synthesis and evaluation of bis-dipeptide and bis-tripeptide analogues of actinomycin D” (1978).
Active and inactive are the calls of the source. No cut-off for these calls is given here. Starred links: 1 amine or outer side, 2 acyl side, 3 side chain; linkers in the order of their positions; H or OH if unused. Positions of bridges follow the written chain, without caps; N, C: chain ends. Non-standard residues stand in square brackets, D forms with d. Residues, ends and D or L forms follow the SMILES beside them. Chains are numbered I, II in the order given. Actinocin(1to9) = Cc1c2oc3c(C)ccc(C(=O)[*:2])c3nc-2c(C(=O)[*:1])c(N)c1=O; NMeV = CN[C@H](C(=O)O)C(C)C; Sar = CNCC(=O)O

How the values were obtained:
P388 = assay: Antitumor activity against mouse P388 cells allografted in CD2F1 mouse assessed as increase in life span at 25 mg/kg administered daily for 9 days; type: functional
Method in brief: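 P-388 leukaemia in CD2F1 mice, screened by the NCI Drug Research and Development Program. Dosing was by daily injection for 9 days, up to 25 mg/kg per injection. The read-out was increased life span (ILS), with ILS >25% taken as the minimum for activity.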

Calf thymus DNA [1] = assay: Binding affinity to calf thymus DNA assessed as bathochromic shift after 30 mins by spectral analysis; type: nucleic-acid assay; settings: Bos taurus
Calf thymus DNA [2] = assay: Binding affinity to calf thymus DNA assessed as hypochromic shift after 30 mins by spectral analysis; type: nucleic-acid assay; settings: Bos taurus
Calf thymus DNA [3] = assay: Binding affinity to calf thymus DNA assessed as isosbestic point after 30 mins by spectral analysis; type: nucleic-acid assay; settings: Bos taurus
Calf thymus DNA [4] = assay: Binding affinity to calf thymus DNA at DNA/drug ratio of 12:1 after 30 mins by ultracentrifugation method; type: nucleic-acid assay; settings: Bos taurus
Method in brief: (§1)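 Drug at about 5×10^-6 M with calf thymus DNA at 0, 1.94, 2.27, 3.35 and 9.45×10^-5 M in pH 7.00 1 M NaCl–0.008 M Tris buffer, equilibrated 30 min, then spun at 150 000g for 6 h at 25 °C. Free drug was measured in the supernatant. Bound drug was measured by dissolving the pellet in 50% DMF and reading A443 against drug in 50% DMF. Repeated at varied drug/DNA ratios.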

Bacillus spizizenii [5] = assay: Antibacterial activity against Bacillus subtilis ATCC 6633 at 40 ug/ml by cup-plate diffusion assay; type: functional; settings: read-out: IZ
Method in brief: (§2)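 Cup-plate agar diffusion with 6-mm stainless steel cylinders on nutrient agar seeded with B. subtilis ATCC 6633, incubated at 37 °C. Activity is read as the zone of inhibition, compared with actinomycin D standards. On repeat assays, test concentrations were adjusted to give zones of roughly the same size as the standards.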

Bacillus spizizenii [6] = assay: Antibacterial activity against Bacillus subtilis ATCC 6633 at 40 ug/ml by cup-plate diffusion assay relative to actinomycin D; type: functional; method in brief: as §2
Bacillus spizizenii [7] = assay: Antibacterial activity against Bacillus subtilis ATCC 6633 at 0.65 ug/ml by cup-plate diffusion assay; type: functional; settings: read-out: IZ; method in brief: as §2
Calf thymus DNA [8] = assay: Binding affinity to calf thymus DNA at DNA/drug ratio of 25:1 after 30 mins by ultracentrifugation method; type: nucleic-acid assay; settings: Bos taurus; method in brief: as §1
Bacillus spizizenii [9] = assay: Antibacterial activity against Bacillus subtilis ATCC 6633 at 2.50 ug/ml by cup-plate diffusion assay; type: functional; settings: read-out: IZ; method in brief: as §2
Bacillus spizizenii [10] = assay: Antibacterial activity against Bacillus subtilis ATCC 6633 at 5 ug/ml by cup-plate diffusion assay; type: functional; settings: read-out: IZ; method in brief: as §2
Calf thymus DNA [11] = assay: Binding affinity to calf thymus DNA after 30 mins by ultracentrifugation method; type: nucleic-acid assay; settings: Bos taurus; method in brief: as §1
Bacillus spizizenii [12] = assay: Antibacterial activity against Bacillus subtilis ATCC 6633 at 2.35 ug/ml by cup-plate diffusion assay; type: functional; settings: read-out: IZ; method in brief: as §2
Bacillus spizizenii [13] = assay: Antibacterial activity against Bacillus subtilis ATCC 6633 at 1.25 ug/ml by cup-plate diffusion assay; type: functional; settings: read-out: IZ; method in brief: as §2
Bacillus spizizenii [14] = assay: Antibacterial activity against Bacillus subtilis ATCC 6633 at 3.85 ug/ml by cup-plate diffusion assay; type: functional; settings: read-out: IZ; method in brief: as §2
Calf thymus DNA [15] = assay: Binding affinity to calf thymus DNA assessed as reduction in absorbance after 30 mins by spectral analysis; type: nucleic-acid assay; set-up: scale not given: the % may be the effect or the level left; settings: Bos taurus

SMILES	Activity (P388)	Activity (Calf thymus DNA [1])	Activity (Calf thymus DNA [2])	Activity (Calf thymus DNA [3])	Activity (Calf thymus DNA [4])	zone of inhibition at 40 µg/mL (Bacillus spizizenii [5])	Ratio (Bacillus spizizenii [6])	zone of inhibition at 0.65 µg/mL (Bacillus spizizenii [7])	Activity (Calf thymus DNA [8])	zone of inhibition at 2.5 µg/mL (Bacillus spizizenii [9])	zone of inhibition at 5 µg/mL (Bacillus spizizenii [10])	Ka (Calf thymus DNA [11])	zone of inhibition at 2.35 µg/mL (Bacillus spizizenii [12])	zone of inhibition at 1.25 µg/mL (Bacillus spizizenii [13])	zone of inhibition at 3.85 µg/mL (Bacillus spizizenii [14])	Activity (Calf thymus DNA [15])
COC(=O)[C@@H]1CCCN1C(=O)[C@H](NC(=O)[C@@H](NC(=O)c1c2nc3c(C(=O)N[C@H](C(=O)N[C@@H](C(=O)N4CCC[C@H]4C(=O)OC)C(C)C)[C@@H](C)O)ccc(C)c3oc-2c(C)c(=O)c1N)[C@@H](C)O)C(C)C	<=25%	inactive	inactive	inactive												
CNC(=O)[C@H](NC(=O)[C@@H](NC(=O)c1c2nc3c(C(=O)N[C@H](C(=O)N[C@@H](C(=O)NC)C(C)C)[C@@H](C)O)ccc(C)c3oc-2c(C)c(=O)c1N)[C@@H](C)O)C(C)C	<=25%	inactive	inactive	inactive	17%	8.5 mm	1.1									
COC(=O)[C@@H]1CC(=O)CN1C(=O)[C@H](NC(=O)[C@@H](NC(=O)c1c2nc3c(C(=O)N[C@H](C(=O)N[C@@H](C(=O)N4CC(=O)C[C@H]4C(=O)OC)C(C)C)[C@@H](C)O)ccc(C)c3oc-2c(C)c(=O)c1N)[C@@H](C)O)C(C)C	<=25%	inactive	inactive	inactive												
COC(=O)[C@H](NC(=O)[C@@H](NC(=O)c1c2nc3c(C(=O)N[C@H](C(=O)N[C@@H](C(=O)OC)C(C)C)[C@@H](C)OC(C)=O)ccc(C)c3oc-2c(C)c(=O)c1N)[C@@H](C)OC(C)=O)C(C)C	<=25%	inactive	inactive	inactive												
Cc1c2oc3c(C)ccc(C(=O)N[C@@H]4C(=O)N[C@H](C(C)C)C(=O)N5CCC[C@H]5C(=O)N(C)CC(=O)N(C)[C@@H](C(C)C)C(=O)O[C@@H]4C)c3nc-2c(C(=O)N[C@@H]2C(=O)N[C@H](C(C)C)C(=O)N3CCC[C@H]3C(=O)N(C)CC(=O)N(C)[C@@H](C(C)C)C(=O)O[C@@H]2C)c(N)c1=O [DACTINOMYCIN] (I: T[dV]P[Sar][NMeV] / II: T[dV]P[Sar][NMeV]; ester I:1-I:C, II:1-II:C; linker I:N-II:N via Actinocin(1to9))	<=25%	Active	Active	Active	70%			8.5 mm	85%	14.5 mm	18.2 mm	1.56 ×10⁶ /M	14.3 mm	11.1 mm	16.6 mm	30%
Cc1c2oc3c(C)ccc(C(=O)N[C@H](C(=O)N[C@@H](C(=O)O)C(C)C)[C@@H](C)O)c3nc-2c(C(=O)N[C@H](C(=O)N[C@@H](C(=O)O)C(C)C)[C@@H](C)O)c(N)c1=O	<=25%	inactive	inactive	inactive		14.3 mm	5.3									
COC(=O)[C@H](NC(=O)[C@@H](NC(=O)c1c2nc3c(C(=O)N[C@H](C(=O)N[C@@H](C(=O)OC)C(C)C)[C@@H](C)O)ccc(C)c3oc-2c(C)c(=O)c1N)[C@@H](C)O)C(C)C	<=25%	inactive	inactive	inactive		16.6 mm	9.6		30%							10%
Cc1c2oc3c(C)ccc(C(=O)N[C@H](C(=O)N[C@@H](C(=O)NN)C(C)C)[C@@H](C)O)c3nc-2c(C(=O)N[C@H](C(=O)N[C@@H](C(=O)NN)C(C)C)[C@@H](C)O)c(N)c1=O	<=25%	inactive	inactive	inactive												
Cc1c2oc3c(C)ccc(C(=O)N[C@H](C(=O)N[C@@H](C(=O)NCCO)C(C)C)[C@@H](C)O)c3nc-2c(C(=O)N[C@H](C(=O)N[C@@H](C(=O)NCCO)C(C)C)[C@@H](C)O)c(N)c1=O	<=25%	inactive	inactive	inactive												
